≈ marks a conversion by molar mass, not a printed value.
Legend:
[1] = test system: Human immunodeficiency virus 1; test: Antiviral activity against R5 tropic HIV1 Ba-L infected in human PBMC assessed as inhibition of […] antigen expression; assay type: functional, organism-based; conditions: Human immunodeficiency virus 1, Ba-L
[2] = test system: Human immunodeficiency virus 1; test: Antiviral activity against multidrug-resistant R5 tropic HIV1 MM infected in human PBMC assessed as inhibition of […] antigen expression; assay type: functional, organism-based; conditions: Human immunodeficiency virus 1, MM
Cytochrome P450 2D6 = Cytochrome P450 2D6 (Homo sapiens, UniProt P10635); test: Inhibition of CYP2D6; assay type: ADME
How it was run: (§1)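 Inhibition tested separately against P450 isoforms 2C9, 2D6 and 3A4, with test concentrations up to 30 μM.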

Cytochrome P450 2C9 = Cytochrome P450 2C9 (Homo sapiens, UniProt P11712); test: Inhibition of CYP2C9; assay type: ADME; how it was run: as §1
[3] = Cmax in rat at 10 mg/kg, po; assay type: ADME, organism-based; parameters: dose 10 mg/kg, route oral; conditions: in vivo
[4] = (§2) AUC in rat at 10 mg/kg, po; assay type: ADME, organism-based, Plasma; parameters: dose 10 mg/kg, route oral; conditions: plasma
Cytochrome P450 3A4 [5] = molecular target: T1, Cytochrome P450 3A4 (Homo sapiens, UniProt P08684); test: Inhibition of CYP3A4; assay type: ADME; how it was run: as §1
[6] = Solubility of the compound; assay type: physicochemical
How it was run: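 Kinetic aqueous solubility, determined at pH 6.8 and reported in […].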

[7] = Half life in rat at 10 mg/kg, po; assay type: ADME, organism-based; parameters: dose 10 mg/kg, route oral; conditions: in vivo
How it was run: (§3)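 Single-dose oral and intravenous administration in rats. Plasma PK parameters were derived from these dosings: clearance and Vss after iv dosing, and Cmax and AUC after oral dosing.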

Caco-2 = test: Permeability across human Caco2 cell membrane; assay type: ADME, cell-based
[8] = (§4) AUC in rat at 3 mg/kg, iv; assay type: ADME, organism-based, Plasma; parameters: dose 3 mg/kg, route intravenous; conditions: plasma; how it was run: as §3
[9] = Half life in rat at 3 mg/kg, iv; assay type: ADME, organism-based; parameters: dose 3 mg/kg, route intravenous; conditions: in vivo
[10] = Clearance in rat at 3 mg/kg, iv; assay type: ADME, organism-based; parameters: dose 3 mg/kg, route intravenous; conditions: in vivo
[11] = (§5) Oral bioavailability in rat at 10 mg/kg; assay type: ADME, organism-based; conditions: in vivo; how it was run: as §3
Rattus norvegicus [12] = test: as §4; assay type: ADME, organism-based, Plasma; parameters: dose 3 mg/kg, route intravenous; conditions: in vivo; how it was run: as §3
Cytochrome P450 3A4 [13] = molecular target: T1, Cytochrome P450 3A4; test: Inhibition of CYP3A4 upto 30 uM; assay type: ADME; how it was run: as §1
Rattus norvegicus [14] = test: as §2; assay type: ADME, organism-based, Plasma; parameters: dose 10 mg/kg, route oral; conditions: in vivo
Rattus norvegicus [15] = test: as §5; assay type: ADME, organism-based; conditions: in vivo; how it was run: as §3
[16] = Aqueous solubility of the compound at pH 6.8; assay type: physicochemical; conditions: buffer
How it was run: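 Kinetic aqueous solubility at pH 6.8, reported in μg/mL.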

[17] = molecular target: C-C chemokine receptor type 5 (Homo sapiens, UniProt P51681); test: Antagonist activity at human CCR5 expressed in CHO cells assessed as inhibition of MIP-1alpha-induced calcium mobilization Ca assay; assay type: functional, cell-based
C-C chemokine receptor type 5, sequence (P51681 whole entry): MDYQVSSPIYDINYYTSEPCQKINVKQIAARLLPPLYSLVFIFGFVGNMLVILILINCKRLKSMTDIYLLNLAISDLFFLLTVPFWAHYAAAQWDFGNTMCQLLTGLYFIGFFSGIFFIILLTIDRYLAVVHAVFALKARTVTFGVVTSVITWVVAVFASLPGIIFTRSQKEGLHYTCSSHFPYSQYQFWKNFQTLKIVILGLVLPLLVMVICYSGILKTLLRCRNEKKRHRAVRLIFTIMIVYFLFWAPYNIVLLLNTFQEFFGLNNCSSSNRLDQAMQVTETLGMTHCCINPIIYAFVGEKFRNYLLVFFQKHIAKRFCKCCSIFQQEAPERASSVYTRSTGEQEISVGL

T1 sequence (P08684 whole entry): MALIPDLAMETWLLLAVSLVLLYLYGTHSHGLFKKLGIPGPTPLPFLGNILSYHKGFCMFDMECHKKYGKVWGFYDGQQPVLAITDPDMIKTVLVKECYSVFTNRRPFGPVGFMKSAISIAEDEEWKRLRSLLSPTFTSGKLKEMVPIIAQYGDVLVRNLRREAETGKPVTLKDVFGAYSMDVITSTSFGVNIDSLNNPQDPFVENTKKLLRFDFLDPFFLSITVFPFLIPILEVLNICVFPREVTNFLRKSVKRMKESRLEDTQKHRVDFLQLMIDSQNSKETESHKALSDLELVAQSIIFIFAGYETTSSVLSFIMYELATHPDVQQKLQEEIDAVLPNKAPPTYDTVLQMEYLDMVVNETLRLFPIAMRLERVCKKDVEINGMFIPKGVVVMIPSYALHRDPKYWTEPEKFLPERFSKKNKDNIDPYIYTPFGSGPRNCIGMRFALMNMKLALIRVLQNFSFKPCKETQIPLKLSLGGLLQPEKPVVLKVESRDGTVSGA
Cytochrome P450 2D6, sequence (P10635 whole entry, canonical isoform): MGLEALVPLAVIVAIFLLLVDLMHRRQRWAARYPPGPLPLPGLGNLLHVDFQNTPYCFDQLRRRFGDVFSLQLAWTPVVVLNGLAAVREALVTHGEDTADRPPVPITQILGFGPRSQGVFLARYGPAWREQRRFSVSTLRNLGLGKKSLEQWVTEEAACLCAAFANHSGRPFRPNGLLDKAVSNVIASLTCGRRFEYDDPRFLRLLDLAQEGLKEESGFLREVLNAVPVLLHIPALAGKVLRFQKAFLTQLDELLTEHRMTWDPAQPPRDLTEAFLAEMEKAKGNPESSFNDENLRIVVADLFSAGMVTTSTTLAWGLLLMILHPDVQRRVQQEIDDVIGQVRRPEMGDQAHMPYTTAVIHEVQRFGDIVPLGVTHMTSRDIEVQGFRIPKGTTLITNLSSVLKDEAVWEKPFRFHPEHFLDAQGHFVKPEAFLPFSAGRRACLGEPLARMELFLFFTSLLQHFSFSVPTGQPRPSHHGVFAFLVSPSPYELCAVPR
Cytochrome P450 2C9, sequence (P11712 whole entry): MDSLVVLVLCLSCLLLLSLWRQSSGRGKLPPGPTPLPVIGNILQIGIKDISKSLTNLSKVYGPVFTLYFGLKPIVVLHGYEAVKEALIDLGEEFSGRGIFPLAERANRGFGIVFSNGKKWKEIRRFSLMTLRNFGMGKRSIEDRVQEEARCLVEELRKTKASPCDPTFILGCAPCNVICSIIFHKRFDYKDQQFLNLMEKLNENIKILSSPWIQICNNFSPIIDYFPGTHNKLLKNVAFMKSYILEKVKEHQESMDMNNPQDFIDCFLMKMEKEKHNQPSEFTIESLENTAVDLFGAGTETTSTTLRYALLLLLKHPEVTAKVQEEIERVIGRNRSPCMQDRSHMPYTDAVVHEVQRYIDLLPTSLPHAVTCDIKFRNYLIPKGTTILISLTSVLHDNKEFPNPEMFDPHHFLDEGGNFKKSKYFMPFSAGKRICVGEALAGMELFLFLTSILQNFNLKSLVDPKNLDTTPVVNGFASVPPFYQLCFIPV

Row | SMILES | IC50 (Cytochrome P450 2D6) [µM] | IC50 (Cytochrome P450 2C9) [µM] | Cmax [3] [ng/mL] | AUC [4] [ng·h/mL] | IC50 (Cytochrome P450 3A4 [5]) [µM] | solubility [6] [µM] | half-life [7] [min] | bioavailability [11] [%] | other results
1 | COC[C@@H](c1ccc(C(F)(F)F)cc1)N1CCN(C2(C)CCN(C(=O)c3c(C)ncnc3C)CC2)C[C@@H]1C [VICRIVIROC] |  |  |  |  |  |  |  |  | IC50 [1]: 0.004 µM; IC50 [2]: 0.003 µM
2 | CCCCN1C(=O)[C@H]([C@H](O)C2CCCCC2)NC(=O)C12CCN(Cc1ccc(Oc3ccc(C(=O)O)cc3)cc1)CC2 | > 30 | > 30 | 280 | 126 | > 30 | 85 (≈ 49.1 µg/mL) | 14.4 |  | permeability (Caco-2): 1.6 ×10⁻⁶ cm/s
3 | CCCCN1C(=O)[C@@H]([C@H](O)C2CCCCC2)NC(=O)C12CCN(Cc1ccc(Oc3ccc(C(=O)O)cc3)cc1)CC2.Cl [APLAVIROC HYDROCHLORIDE] | > 30 | > 30 | 2360 | 3420 | > 30 | 70 | 120 | 23 | AUC [8]: 4400 ng·h/mL; half-life [9]: 21.8 min; permeability (Caco-2): 3.8 ×10⁻⁶ cm/s; clearance [10]: 11.3 mL/min/kg
4 | Cc1c(O)cccc1C(=O)N[C@@H](CSc1ccccc1)[C@H](O)CN1C[C@H]2CCCC[C@H]2C[C@H]1C(=O)NC(C)(C)C |  |  |  |  |  |  |  |  | IC50 [2]: > 1 µM
5 | CCCCN1C(=O)C(CC(C)C)NC(=O)C12CCN(Cc1ccc(Oc3ccccc3)cc1)CC2.Cl (racemic) | 4.6 | 5.9 |  |  | 19.7 |  | 75.7 | 1.3 | AUC (Rattus norvegicus [12]): 372 ng·h/mL
6 | CCCCN1C(=O)[C@@H]([C@H](O)C2CCCCC2)NC(=O)C12CCN(Cc1ccc(Oc3ccccc3)cc1)CC2.Cl | 9.8 | 3.7 |  |  | > 30 |  |  |  | inhibition (INH) (Cytochrome P450 3A4 [13]): Not Active
7 | CCCCN1C(=O)[C@H](CC2CCCCC2)NC(=O)C12CCN(Cc1ccc(Oc3ccc(C(=O)O)cc3)cc1)CC2.Cl | > 30 | 8.8 | 2400 |  | 24.9 |  | 48.4 |  | AUC (Rattus norvegicus [12]): 3091 ng·h/mL; half-life [9]: 11.1 min; AUC (Rattus norvegicus [14]): 10532 ng·h/mL; clearance [10]: 16 mL/min/kg; F (Rattus norvegicus [15]): 34%
8 | CCCCN1C(=O)C(CC2CCCCC2)NC(=O)C12CCN(Cc1ccc(Oc3ccccc3)cc1)CC2.Cl (racemic) | 7.8 | 5.5 |  |  |  |  | 103 | 1.9 | AUC (Rattus norvegicus [12]): 400 ng·h/mL; solubility [16]: < 0.2 µg/mL
9 | CCCCN1C(=O)[C@H]([C@@H](O)C2CCCCC2)NC(=O)C12CCN(Cc1ccc(Oc3ccc(C(=O)O)cc3)cc1)CC2.Cl | > 30 | > 30 | 260 | 213 | > 30 | 80 | 19.2 | 6.5 | AUC [8]: 988 ng·h/mL; half-life [9]: 16.2 min; permeability (Caco-2): 2.1 ×10⁻⁶ cm/s; clearance [10]: 50.9 mL/min/kg
10 | CCCCN1C(=O)[C@@H]([C@@H](O)C2CCCCC2)NC(=O)C12CCN(Cc1ccc(Oc3ccc(C(=O)O)cc3)cc1)CC2.Cl | > 30 | 18 | 70 | 67.5 | > 30 | 81 | 35.2 |  | 
11 | Cc1ccc(-c2ccc3c(c2)C=C(C(=O)Nc2ccc(C[N+](C)(C)C4CCOCC4)cc2)CCC3)cc1 |  |  |  |  |  |  |  |  | IC50 [1]: 0.028 µM; IC50 [2]: 0.014 µM
12 | CCCCN1C(=O)[C@@H]([C@H](O)C(C)C)NC(=O)C12CCN(Cc1ccc(Oc3ccccc3)cc1)CC2 | > 30 | > 30 |  |  | > 30 |  |  |  | IC50 [17]: 0.084 µM

— ChEMBL document CHEMBL1667838, “Spirodiketopiperazine-based CCR5 antagonist: discovery of an antiretroviral drug candidate” (Bioorg Med Chem Lett, 2011)
